We go through 38 molecules from ChEMBL document CHEMBL3992517 (J Med Chem, 2017).

pIC50: −log10 of the molar value. Active and inactive are the calls of the source. The calls are words filed in the database; no cut-off is given here.

The test system of data set [1] is K562. Briefly: Antiproliferative activity against human K562 cells after 48 hrs by Alamar blue dye based neubauer hemocytometer method. The format is functional, cell-based. The settings on record: K562, 48 h. The procedure, abridged:
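K562 human chronic myelogenous leukemia cells, mycoplasma-negative, grown at 37 °C in 5% CO2 in RPMI 1640 with 10% FBS, penicillin/streptomycin and L-glutamine. Cells were exposed to compound for 48 h and then counted on a Neubauer hemocytometer. IC50 is the concentration giving 50% growth inhibition, taken as the mean of at least three independent determinations (SD < 10%).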

A short description of data set [2]: (§1) Inhibition of porcine tubulin polymerization after 45 mins by turbidometric method. Also on record: species or system Sus scrofa.
For data set [3], the target named is Tubulin beta-5 chain (Homo sapiens) (UniProt P07437). Briefly: Competitive binding affinity to beta-tubulin in human K562 cells assessed as disappearance of EBI-protein adducts at 20 to 40 uM preincubated for 2 hrs followed by EBI addition measured after 1.5 hrs by Western blot analysis. The format is cell-based. (Immunoblotting shows a protein as a band on a membrane.)
Sequence of Tubulin beta-5 chain (Homo sapiens) (P07437 whole entry): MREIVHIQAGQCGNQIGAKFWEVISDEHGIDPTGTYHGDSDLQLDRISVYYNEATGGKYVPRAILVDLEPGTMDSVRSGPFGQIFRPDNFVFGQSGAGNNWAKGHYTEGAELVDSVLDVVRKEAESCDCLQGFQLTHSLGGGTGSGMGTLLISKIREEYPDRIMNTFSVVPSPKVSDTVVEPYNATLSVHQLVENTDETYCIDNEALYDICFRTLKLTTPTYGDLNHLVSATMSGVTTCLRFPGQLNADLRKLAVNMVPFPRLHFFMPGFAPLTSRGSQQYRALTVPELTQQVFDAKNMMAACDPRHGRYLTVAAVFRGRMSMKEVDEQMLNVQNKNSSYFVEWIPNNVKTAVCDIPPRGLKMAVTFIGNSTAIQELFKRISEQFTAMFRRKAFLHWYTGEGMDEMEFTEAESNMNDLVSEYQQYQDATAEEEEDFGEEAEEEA

Another data set concerns Panc1005. Briefly: Antiproliferative activity against human Panc 10.05 cells after 72 hrs by SRB assay. The format is functional. The settings on record: Panc1005, 72 h. In short, it runs like this:
(§2)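 Cell panel screen (93 tumour lines listed in text; 94 in the table), run to the DTP NCI sulforhodamine B protocol. Concentrations from 0.0001 to 10 µM. GI50 is the molar concentration giving 50% growth inhibition relative to the initial seeding number, taken from log-transformed data. zScore is reported per cell line.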
(In general: In SRB staining, fixed cells bind dye roughly in proportion to their protein.)

In another data set the test system is PBMC. Briefly: Cytotoxicity against human PBMC after 72 hrs by SRB assay. The class given is cell-based. The procedure, abridged:
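Resting, non-proliferating peripheral blood mononuclear cells were included in the panel and quantified by sulforhodamine B staining.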

For a further data set, the system named is MG-63. Briefly: Antiproliferative activity against human MG63 cells after 72 hrs by SRB assay. The format is functional. The settings on record: MG-63, 72 h. The procedure, abridged:
as §2

The next data set concerns SK-LMS-1. Briefly: Antiproliferative activity against human SKLMS1 cells after 72 hrs by SRB assay. The class given is functional. The settings on record: SK-LMS-1, 72 h. In short, it runs like this: as §2
The subject of another data set is RD. Briefly: Antiproliferative activity against human RD cells after 72 hrs by SRB assay. The class given is functional. In short, it runs like this:
as §2

In data set [4] the test system is K562. Briefly: Cell cycle arrest in human K562 cells assessed as accumulation at G2/M phase up to 30 nM after 24 hrs by propidium iodide staining-based flow cytometry. On the technique in general: Flow cytometry measures light scatter and fluorescence of single cells or particles in a stream.
For a further data set, the system named is SK-N-AS. Briefly: Antiproliferative activity against human SK-N-AS cells after 72 hrs by SRB assay. The class given is functional. In short, it runs like this: as §2
For a further data set, the system named is PANC-1. Briefly: Antiproliferative activity against human PANC1 cells after 72 hrs by SRB assay. The class given is functional. The note with it: PANC-1, 72 h. In short, it runs like this:
as §2

A short description of data set [5]: Antiproliferative activity against human CLS439 cells after 72 hrs by SRB assay. The class given is functional. The note with it: CLS439, 72 h. In short, it runs like this: as §2
For the next data set, the system named is SK-BR-3. Briefly: Antiproliferative activity against human SK-BR-3 cells after 72 hrs by SRB assay. The class given is functional. The note with it: SK-BR-3, 72 h. The procedure, abridged: as §2
The species entered for the next data set is Sus scrofa. The data set is described as §1.
The next data set relates to Caco-2. Briefly: Antiproliferative activity against human Caco2 cells after 72 hrs by SRB assay. The format is functional. The settings on record: Caco-2, 72 h. In short, it runs like this: as §2
Another data set relates to JIMT-1. Briefly: Antiproliferative activity against human JIMT1 cells after 72 hrs by SRB assay. The format is functional. The note with it: JIMT-1, 72 h. In short, it runs like this: as §2
Another data set concerns NCI-H82. Briefly: Antiproliferative activity against human NCI-H82 cells after 72 hrs by SRB assay. The class given is functional. The settings on record: NCI-H82, 72 h. The procedure, abridged: as §2
The subject of a further data set is JAR. Briefly: Antiproliferative activity against human JAR cells after 72 hrs by SRB assay. The class given is functional. The procedure, abridged: as §2
A further data set has as its system COLO-678. Briefly: Antiproliferative activity against human COLO-678 cells after 72 hrs by SRB assay. The format is functional. The settings on record: COLO-678, 72 h. The procedure, abridged: as §2
The subject of the next data set is HT-29. Briefly: Antiproliferative activity against human HT-29 cells after 72 hrs by SRB assay. The format is functional. The note with it: HT-29, 72 h. In short, it runs like this: as §2
A further data set deals with NCI-H292. Briefly: Antiproliferative activity against human NCI-H292 cells after 72 hrs by SRB assay. The note with it: NCI-H292, 72 h. The class given is functional. The procedure, abridged: as §2
The subject of the next data set is IMR-90. Briefly: Antiproliferative activity against human IMR90 cells after 72 hrs by SRB assay. The class given is functional. The note with it: IMR-90, 72 h. In short, it runs like this: as §2

Consider `COc1cccc(N2CCN(CC(=O)N3c4ccccc4Oc4ccccc43)CC2)c1`, for which the negative-log IC50 (pIC50) with K562 [1] is 5.30; in data set [2], under 5.00.
`O=C(N1CCN(c2ccc(C(F)(F)F)cc2)CC1)N1c2ccccc2Oc2ccccc21`: the figures for the pIC50 (with K562 [1]; in data set [2]) were under 4.22 and under 5.00, respectively.
With `COc1ccccc1N1CCN(C(=O)N2c3ccccc3Sc3ccccc32)CC1`, the pIC50 is 7.70 with K562 [1] and 6.22 in data set [2]. For the same molecule, the outcome in [3] was Active.
With `COc1cccc(N2CCN(C(=O)N3c4ccccc4Oc4ccc(Cl)cc43)CC2)c1`, the pIC50 is 7.52 in the data set with K562 [1] and 6.10 in [2].
For `COc1cccc(N2CCN(C(=O)N3c4ccccc4C=Cc4ccccc43)CC2)c1` the same measures were 6.03 and 5.45.
In the case of `COc1ccccc1N1CCN(C(=O)Nc2ccccc2Oc2ccccc2)CC1`, the negative-log IC50 (pIC50) (in the data set on K562 [1]; in data set [2]) was under 5.00 throughout.
For the molecule `COc1ccccc1N1CCN(C(=O)N2c3ccccc3Oc3ccc(Cl)cc32)CC1`, the negative-log IC50 (pIC50) was 7.52 in the data set on K562 [1] and 6.21 in [2].
With `COc1ccccc1N1CCN(CC(=O)N2c3ccccc3Oc3ccccc32)CC1`, the pIC50 in the data set on K562 [1] is 5.05; in [2], under 5.00.
On to `COc1cccc(N2CCN(C(=O)N3c4ccccc4Sc4ccccc43)CC2)c1`, for which the pIC50 in the data set with K562 [1] was 7.70; in [2], 6.26.
For `COc1ccc(N2CCN(C(=O)N3c4ccccc4Oc4ccccc43)CC2)cc1` the same measures were 5.50 and 4.84.
For `O=C(N1CCN(c2ccccc2)CC1)N1c2ccccc2Sc2ccccc21` the same measures were 6.89 and 6.09.
As to `N#Cc1ccc(N2CCN(C(=O)N3c4ccccc4Sc4ccccc43)CC2)cc1`, the pIC50 in the data set with K562 [1] was 6.41.
Regarding `COc1ccc(N2CCN(C(=O)N3c4ccccc4Oc4cc(C#N)ccc43)CC2)cc1`, the pIC50 with K562 [1] is 5.43; in data set [2], 5.47.
As to `COc1ccccc1N1CCN(C(=O)N2c3ccccc3Sc3ccc(Cl)cc32)CC1`, the pIC50 in the data set with K562 [1] was 7.05; in data set [2], 6.29.
As for `O=C(N1CCN(c2ccc(Cl)cc2)CC1)N1c2ccccc2Oc2ccccc21`, the pIC50 in the data set on K562 [1] is 6.20; in data set [2] it was 6.08.
Regarding `COc1cccc(N2CCN(C(=O)N3c4ccccc4Oc4cc(C#N)ccc43)CC2)c1`, the GI50 worked out at 1.7 nM in the data set with Panc1005; 1.5 nM in the data set with MG-63; 5.9 nM with SK-LMS-1; 1.7 nM in the data set on RD; 1.4 nM in the data set with SK-N-AS; 6.5 nM in the data set on PANC-1. The GI50 in [5] was found to be 7.8 nM; in the data set with SK-BR-3, 1.5 nM; with Caco-2, 7.9 nM; with JIMT-1, 5.9 nM; with NCI-H82, 1.6 nM; in the data set on JAR it was 1.7 nM. Moreover, the GI50 is 7.5 nM in the data set with COLO-678, 6.4 nM with HT-29, 6.7 nM with NCI-H292 and 1.6 nM in the data set with IMR-90. The Activity result in the data set on PBMC is recorded as “Non-Toxic”. The negative-log IC50 (pIC50) in the data set on K562 [1] was 8.15; in [2], 6.44. In the data set on K562 [4], the result was Active. The inhibition entry in the data set listed under Sus scrofa is “Dose-dependent effect”.
Turning to `COc1ccc(N2CCN(C(=O)Nc3ccccc3Oc3ccccc3)CC2)cc1`, the pIC50 (in the data set on K562 [1]; in data set [2]) was under 5.00 in each case.
For `COc1ccc(CNC(=O)N2c3ccccc3Oc3ccccc32)cc1`, the negative-log IC50 (pIC50) with K562 [1] was 4.72; in [2] it was 5.05.
As for `COc1ccccc1N1CCN(C(=O)N2c3ccccc3Oc3ccccc32)CC1`, the pIC50 is 7.70 in the data set with K562 [1] and 6.19 in data set [2].
The matching figures for `O=C(N1CCN(c2ccccc2)CC1)N1c2ccccc2Oc2ccccc21`: 7.52 and 5.86.
`COc1cccc(N2CCN(C(=O)Nc3ccccc3Oc3ccccc3)CC2)c1`: the pIC50 (in the data set on K562 [1]; in [2]) was under 5.00 in each case.
Regarding `COc1ccc(N2CCN(C(=O)N3c4ccccc4Sc4ccccc43)CC2)cc1`, in the data set with K562 [1], the pIC50 is 5.43.
As for `COc1cccc(N2CCN(C(=O)N(c3ccccc3)c3ccccc3)CC2)c1`, the pIC50 is 4.74 with K562 [1] and under 5.00 in data set [2].
In the data set with K562 [1], `CC[C@]1(O)C[C@H]2CN(CCc3c([nH]c4ccccc34)[C@@](C(=O)OC)(c3cc4c(cc3OC)N(C)[C@H]3[C@@](O)(C(=O)OC)[C@H](OC(C)=O)[C@]5(CC)C=CCN6CC[C@]43[C@@H]65)C2)C1` had a negative-log IC50 (pIC50) of 9.00.
For `COc1cccc(N2CCN(C(=O)N3c4cc(Cl)ccc4Oc4ccc(Cl)cc43)CC2)c1`, the pIC50 with K562 [1] was 6.74; in [2], 6.05.
`COc1ccccc1N1CCN(C(=O)N2c3ccccc3CCc3ccccc32)CC1`: the pIC50 in the data set with K562 [1] is 6.08; in data set [2], 4.97.
In the data set with K562 [1], `c1ccc2c(c1)Nc1ccccc1O2` [PHENOXAZINE] had a pIC50 of 4.77.
Regarding `COc1ccccc1N1CCN(C(=O)N2c3ccccc3C=Cc3ccccc32)CC1`, the negative-log IC50 (pIC50) in the data set with K562 [1] is 6.35; in data set [2], 5.55.
In the data set on K562 [1], `Cc1ccc(N2CCN(C(=O)N3c4ccccc4Oc4ccccc43)CC2)cc1` gave a pIC50 of 5.86.
For `COc1cccc(N2CCN(C(=O)N3c4ccccc4Sc4ccc(Cl)cc43)CC2)c1`, the pIC50 in the data set on K562 [1] was 7.52; in [2], 6.04.
For `COc1cccc(N2CCN(C(=O)N3c4ccccc4Oc4ccccc43)CC2)c1` the same measures were 7.70 and 6.16.
`N#Cc1ccc(N2CCN(C(=O)N3c4ccccc4Oc4ccccc43)CC2)cc1`: the pIC50 was under 4.70 in the data set with K562 [1] and under 5.00 in [2].
In the case of `COc1ccc(NC(=O)N2c3ccccc3Oc3ccccc32)cc1`, the pIC50 was under 4.10 with K562 [1] and under 5.00 in data set [2].
For `COc1ccccc1N1CCN(C(=O)N2c3cc(Cl)ccc3Oc3ccc(Cl)cc32)CC1` the same measures were 6.89 and 5.92.
As to `COc1ccccc1N1CCN(C(=O)N2c3ccccc3Oc3cc(C#N)ccc32)CC1`, the pIC50 is 7.52 in the data set with K562 [1] and 6.49 in [2].
For `COc1cccc(CNC(=O)N2c3ccccc3Oc3ccccc32)c1` the same measures were 5.22 and 5.07.
For `COc1ccc(N2CCN(C(=O)N3c4ccccc4Sc4ccc(Cl)cc43)CC2)cc1`, the pIC50 was 5.72 in the data set with K562 [1] and under 5.00 in [2].
With `O=C(N1CCN(c2ccc([N+](=O)[O-])cc2)CC1)N1c2ccccc2Oc2ccccc21`, the pIC50 is under 4.15 with K562 [1] and under 5.00 in [2].

Broadly, the pIC50 is −log10 of the IC50, conventionally taken in molar units. What is called GI50 is the concentration at which growth is held to half of that of the control. A lower GI50 goes with greater sensitivity of the cells.
